# Screens: PubChem BioAssay, several laboratories
# PfGluPho inh – PfG6PD (Plasmodium falciparum) enzyme inhibition; PfGluPho enzyme, NADPH resazurin-diaphorase fluorescence; inhibition, % at 20 µM; 0.78% of 350,000 active; AID 504690;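 active = inhibition reaching at least a set limit at 20 µM in the primary screen, cut at about 59% in these data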;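 note: 0% = DMSO wells with substrate and 100% = DMSO wells lacking glucose-6-phosphate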
# ABHD5-PLIN5 inh – inhibitors of human ABHD5-perilipin-5 interaction; inhibition, % at 4 µM; AID 602281; Split G. princeps luciferase complementation, luminescence, 4 h; 0.78% of 360,000 active; Q00G26+Q8WTS1;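 active = inhibition above the mean inhibition across every tested compound plus 3 SD, cut at about 22% in these data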;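 note: 0% = DMSO only wells and the 100% control is not disclosed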
# Target sequence (Q00G26 whole entry, looked up): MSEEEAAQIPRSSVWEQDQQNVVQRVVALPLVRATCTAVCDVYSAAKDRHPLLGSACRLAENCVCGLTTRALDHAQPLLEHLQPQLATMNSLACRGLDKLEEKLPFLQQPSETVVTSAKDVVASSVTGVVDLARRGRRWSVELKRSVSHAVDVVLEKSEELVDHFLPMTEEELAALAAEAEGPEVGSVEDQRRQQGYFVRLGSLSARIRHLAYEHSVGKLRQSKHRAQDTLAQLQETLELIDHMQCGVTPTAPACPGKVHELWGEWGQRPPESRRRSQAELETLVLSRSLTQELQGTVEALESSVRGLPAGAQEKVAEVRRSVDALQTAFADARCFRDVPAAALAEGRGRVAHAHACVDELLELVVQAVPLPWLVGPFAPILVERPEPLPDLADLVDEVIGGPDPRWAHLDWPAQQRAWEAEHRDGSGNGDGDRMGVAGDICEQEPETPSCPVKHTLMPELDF
# Target sequence (Q8WTS1 whole entry, looked up): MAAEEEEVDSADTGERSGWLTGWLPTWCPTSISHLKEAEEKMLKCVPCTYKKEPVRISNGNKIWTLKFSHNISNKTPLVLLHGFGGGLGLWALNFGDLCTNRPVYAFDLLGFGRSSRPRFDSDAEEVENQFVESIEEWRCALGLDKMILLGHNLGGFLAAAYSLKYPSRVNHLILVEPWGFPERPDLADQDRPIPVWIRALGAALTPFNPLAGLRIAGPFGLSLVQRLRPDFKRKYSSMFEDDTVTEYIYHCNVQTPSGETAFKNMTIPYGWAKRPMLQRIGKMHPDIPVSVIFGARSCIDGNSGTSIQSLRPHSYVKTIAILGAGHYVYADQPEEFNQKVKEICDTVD
# HKDC1 inhibitor – HKDC1 (human) hexokinase inhibition; recombinant HKDC1, G6PDH/diaphorase resazurin coupled fluorescence; 0.16% of 340,000 active; Q2TB90; inhibition, % at 20 µM;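 active = inhibition above about 35% when tested at 20 µM, limit read from the data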;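 note: plate controls were DMSO wells with enzyme for no effect and DMSO wells lacking enzyme for full effect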
#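 Material – in-house recombinant HK5 (HKDC1) enzyme · Quantity – HKDC1 at 5 µg/mL · Buffer or medium – pH 8.0 Tris buffer with 10 mM MgCl2 · Reagent – glucose with 1 mM ATP · Dosing – single 20 µM dose · Times – reaction time 90 min, room temperature, protected from light · Technique – resorufin fluorescence at 613 nm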
# Granule exo inh – blocks lytic granule exocytosis; TALL-104 LAMP-1 surface exposure, flow cytometry; cells stimulated with thapsigargin and PMA; inhibition, % at 10 µM; 0.66% of 360,000 active; AID 651702;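 active = inhibition above about 55%, limit read from the data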
# Exocytosis CP01 – lytic granule exocytosis inhibition; shares compounds with Granule exo inh; TALL-104 cells, LAMP-1 externalization, flow cytometry; stimulated with PMA plus thapsigargin; inhibition, % at 10 µM; 11% of 1,500 active; AID 651954; in the data active = inhibition above about 60%;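 note: 0% = stimulated vehicle wells and 100% = unstimulated wells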
# An asterisk follows results filed as active; x = no result given. Compounds with a hit are over-represented: about 2.2% of the library has one in this group of screens.
SMILES,PfGluPho inh,ABHD5-PLIN5 inh,HKDC1 inhibitor,Granule exo inh,Exocytosis CP01
CCN(Cc1ccccc1)CC(O)COC(c1ccc(OC)cc1)c1ccc(OC)cc1 (stereo not given),17,6,-4,66*,-11
CCSc1ccc(-c2cc(NC=O)c3ncc(-c4cccc(C(=O)NCCN(C)C)c4)n3c2)cc1,x,19,x,27,x
COc1ccc(S(=O)(=O)N(C)C)cc1NC(=O)CCCSc1ccccc1,3,-4,0,95*,-5
CCCOc1ccc(Oc2nc(-c3ccncc3)nc3ccccc23)cc1,24,5,5,94*,-14
CC(=O)OC[C@H]1O[C@@H](Oc2cc(O)cc3oc(-c4ccc(O)cc4)cc(=O)c23)[C@H](O[C@@H]2O[C@@H](C)[C@H](O)[C@@H](O)[C@H]2O)[C@@H](O)[C@@H]1O,0,-4,-1,2,x
CN1CCN(CC(=O)Nc2ccc(OC(F)(F)F)cc2)CC1,-1,-4,0,7,x
CC(C)(C)c1ccc(-c2noc(CNC(=O)c3ccco3)n2)cc1,50,-5,2,26,x
COc1ccccc1N(CC(=O)Nc1ccc(Cc2ccncc2)cc1)S(=O)(=O)c1ccccc1,18,10,0,66*,-9
Cc1ccc(-c2nc(C(=O)NCCCN3CCOCC3)cc3c2[nH]c2ccccc23)cc1,30,8,2,56*,18
Cc1ccc(S(=O)(=O)N2CN(CC3CCCO3)c3nc4ccccc4nc32)c(C)c1 (stereo not given),-7,1,3,-1,x
Cc1ccc2c(CC(=O)N3CCN(c4ccccc4)CC3)coc2c1,6,1,-1,-1,x
COc1ccc(C(=O)Nc2ccc(Cl)cc2C(=O)NCc2ccco2)cc1OC,17,6,0,60*,44
Cc1cc(C)c2c(N)c(C(=O)NC3CCCC3)sc2n1,21,-2,6,-1,x
CC(=O)Nc1cccc(-n2c(=O)n(Cc3ccccc3)c(=O)c3[nH]cnc32)c1,-4,3,-4,56*,-4
COc1cccc(C(C(=O)NCC2CCCO2)N(C(=O)Cn2nnc3ccccc32)c2ccc(NC(C)=O)cc2)c1 (stereo not given),5,-5,-1,-6,x
O=C(O)c1ccc(-c2noc(-c3ccccc3F)n2)cc1,-17,6,3,97*,-12
CN(C)CCN(C(=O)c1ccco1)c1nc2cc3c(cc2s1)OCCO3,13,0,-1,-2,x
COc1ccc2nc3cc(Cl)ccc3c(Nc3cc(C(C)C)c(O)cc3C)c2c1,53,9,2,62*,54
CC[C@@H]1[C@H]2CCCC(=O)N3CC[C@@H](C[C@@H]1Nc1ccccc1)[C@@H]23,14,6,-3,12,x
CCc1nc(SCC(=O)c2ccccc2)c2c(=O)n(C)c(=O)n(C)c2n1,58,-4,-3,-9,x
CCCn1c(C(O)c2cccc(OC)c2)nc2ccccc21 (stereo not given),0,1,-7,73*,-13
O=S(=O)(c1ccc(Br)s1)N1CCN(c2ccc(F)cc2)CC1,-9,-19,8,66*,-13
O=C(Nc1ccc(S(=O)(=O)N2CCCC2)cc1)c1ccc(Br)o1,16,2,-2,80*,-2
CCc1cc2c(CN(C)Cc3ccccc3F)cc(=O)oc2cc1O,-6,-5,4,59*,-9
COc1cccc(CC2(CO)CCCN(Cc3ccc(OC)c(C)c3OC)C2)c1 (stereo not given),-7,7,-2,60*,-10
SMILES,PfGluPho inh,ABHD5-PLIN5 inh,HKDC1 inhibitor,Granule exo inh,Exocytosis CP01
COc1ccc(-c2cc([C@H]3[C@H]4C=CC[C@@H](C)[C@@H]4C(=O)N3Cc3ccccc3)ccc2F)cc1,9,-3,3,57*,-14
Clc1cccc(Cl)c1C[n+]1ccc2ccccc2c1,-4,-2,1,18,x
O=S1(=O)CC2NC(=S)N(c3cccc(Br)c3)C2C1 (stereo not given),13,0,-1,4,x
COC(=O)c1ccccc1NS(=O)(=O)c1ccc(Cl)nc1,2,0,-5,86*,-11
CCOC(=O)Nc1ccc2c(c1)N(C(=O)CN)c1ccccc1CC2,18,7,0,0,x
CCOc1ccc(OCC)c(NC(=O)CN(c2ccc(OC)cc2)S(=O)(=O)c2c(C)noc2C)c1,24,-1,1,57*,-5
COc1cccc(-c2cnc3c(NC(C)=O)cc(-c4ccc(OC)c(OC)c4)cn23)c1,x,9,x,48,x
